Test results: ChEMBL document CHEMBL1126990, “Design and synthesis of 18F-labeled neurotoxic analogs of MPTP” (J Med Chem, 1993)

Experiments:
Type in all cases: ADME
Rattus norvegicus = species on record: Rattus norvegicus; experiment: Maximal rate (Vmax) for oxidation by rat liver MAO (results are means of number of separate experiments, n=5)
Method in brief: (§1)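 Rat liver MAO (crude P2 mitochondrial fraction from adult male Wistar rats, in pH 7.4 phosphate buffer) incubated with substrate at 30 μM to 5 mM; colorimetric detection of H2O2 formed. Blanks contained 0.1 mM pargyline. Vmax and Km from linear regression of Lineweaver-Burk plots; means ± SE of n separate experiments; ANOVA with post-hoc Scheffe test.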

[1] = separate experiments, n=5); method in brief: as §1
[2] = Ratio between Vmax and Km; method in brief: as §1

For `CN1CC=C(c2ccccc2CCl)CC1`, the Vmax (Rattus norvegicus) was 231 nM hr-1 (mg of protein)-1, the Km [1] was 186 µM and the Ratio [2] was 1.24.
